The target in assay [1] is Tyrosine-protein kinase Fyn (Homo sapiens, UniProt P06241). Nature of the assay: Inhibition of FYN (unknown origin) using [gamma-33P]ATP. In short, it runs like this:
(§1)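 Radiometric kinase profiling service covering 288 kinases (261 wild-type, 27 mutant). Inhibition was read as incorporation from [γ-³³P]ATP.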

The target of assay [2] is Tyrosine-protein kinase Yes (Homo sapiens, UniProt P07947). Briefly: Inhibition of YES (unknown origin) using [gamma-33P]ATP. An outline of the steps:
as §1

Assay [3] deals with Mitogen-activated protein kinase kinase kinase 9 (Homo sapiens, UniProt P80192). Briefly: Inhibition of MLK1 (unknown origin) using [gamma-33P]ATP. In short, it runs like this:
as §1

Assay [4] addresses Mast/stem cell growth factor receptor Kit (Homo sapiens, UniProt P10721, D816V). Nature of the assay: Inhibition of c-Kit D816V mutant (unknown origin) using [gamma-33P]ATP. An outline of the steps: as §1
Assay [5] addresses Mitogen-activated protein kinase kinase kinase kinase 4 (Homo sapiens, UniProt O95819). Nature of the assay: Inhibition of HGK (unknown origin) using [gamma-33P]ATP. In short, it runs like this: as §1
The target in assay [6] is Serine/threonine-protein kinase Chk2 (Homo sapiens, UniProt O96017). Briefly: Inhibition of CHK2 (unknown origin) using [gamma-33P]ATP. An outline of the steps: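 Radiometric profiling across 288 kinases (261 wild-type, 27 mutant), run as an outsourced service. Inhibition read out as [gamma-33P]ATP incorporation into substrate.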
Serine/threonine-protein kinase Chk2, sequence (O96017 whole entry): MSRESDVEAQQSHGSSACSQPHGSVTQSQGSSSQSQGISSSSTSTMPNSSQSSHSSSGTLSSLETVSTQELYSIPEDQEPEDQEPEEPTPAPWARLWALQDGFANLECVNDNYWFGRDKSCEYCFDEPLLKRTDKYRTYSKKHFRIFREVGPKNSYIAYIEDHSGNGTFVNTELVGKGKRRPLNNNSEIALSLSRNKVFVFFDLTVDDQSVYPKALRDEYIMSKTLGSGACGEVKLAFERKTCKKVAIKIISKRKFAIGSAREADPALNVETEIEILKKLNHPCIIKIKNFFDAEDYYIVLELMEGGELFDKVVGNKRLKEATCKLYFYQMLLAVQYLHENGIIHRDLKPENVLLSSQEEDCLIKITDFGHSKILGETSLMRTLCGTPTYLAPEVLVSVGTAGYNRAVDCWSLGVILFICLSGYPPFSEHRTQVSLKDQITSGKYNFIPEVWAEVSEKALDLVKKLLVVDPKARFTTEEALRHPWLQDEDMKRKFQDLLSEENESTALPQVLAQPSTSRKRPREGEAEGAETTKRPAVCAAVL
Assay [7] deals with Tyrosine-protein kinase Fgr (Homo sapiens, UniProt P09769). Briefly: Inhibition of FGR (unknown origin) using [gamma-33P]ATP. An outline of the steps:
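Reaction Biology HotSpot radiometric profiling panel of 288 kinases (261 wild-type, 27 mutant). Kinase activity was read out by incorporation of [γ-33P]ATP.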

The target in assay [8] is Mitogen-activated protein kinase kinase kinase kinase 2 (Homo sapiens, UniProt Q12851). Briefly: Inhibition of GCK (unknown origin) using [gamma-33P]ATP. In short, it runs like this: as §1
Assay [9] addresses Myosin light chain kinase, smooth muscle (Homo sapiens, UniProt Q15746). Nature of the assay: Inhibition of MLCK (unknown origin) using [gamma-33P]ATP. In short, it runs like this: as §1
Assay [10] concerns the target T1, Focal adhesion kinase 1 (Homo sapiens, UniProt Q05397).
Assay [11] concerns the target T1, Focal adhesion kinase 1. Nature of the assay: Inhibition of human GST-tagged phosphorylated full length FAK incubated for 60 mins prior to 0.5 uM of ATP addition by HTRF analysis. A general note: Time-resolved FRET reads energy transfer from a long-lived donor to a nearby acceptor.
Assay [12] concerns the target T2, Protein-tyrosine kinase 2-beta (Homo sapiens, UniProt Q14289). Nature of the assay: Inhibition of human 6His-tagged unphosphorylated PYK2 (1 to 967) using Poly-(GT)-biotin as substrate by AlphaScreen assay in presence of [gamma-33P]ATP.
The target of assay [13] is T1, Focal adhesion kinase 1. The source holds these as a separate data set.
Assay [14] addresses T1, Focal adhesion kinase 1. Nature of the assay: Inhibition of human FLAG-tagged unphosphorylated full length FAK expressed in baculovirus expression system incubated for 5 mins prior to 0.5 uM ATP addition by AlphaScreen assay. (Bead proximity is the source of the signal in Alpha formats.)
The target of assay [15] is T1, Focal adhesion kinase 1. The source holds these as a separate data set.
Assay [16] concerns the target T1, Focal adhesion kinase 1. Nature of the assay: Inhibition of human FLAG-tagged unphosphorylated full length FAK expressed in baculovirus expression system incubated for 60 mins prior to 1000 uM of ATP addition by AlphaScreen assay.
A short description of assay [17]: Inhibition of PDGFRa D824V mutant (unknown origin) using [gamma-33P]ATP. Also noted: species or system Homo sapiens.
For assay [18], the target named is T1, Focal adhesion kinase 1. Nature of the assay: Inhibition of human FLAG-tagged unphosphorylated full length FAK expressed in baculovirus expression system incubated for 60 mins prior to 0.5 uM of ATP addition by AlphaScreen assay.
In assay [19] the target is T1, Focal adhesion kinase 1. Briefly: Inhibition of human GST-tagged phosphorylated full length FAK incubated for 5 mins prior to 0.5 uM of ATP addition by HTRF analysis.
For assay [20], the target named is T1, Focal adhesion kinase 1. Briefly: Inhibition of human GST-tagged phosphorylated full length FAK incubated for 5 mins prior to 1000 uM of ATP addition by HTRF analysis.
In assay [21] the target is T1, Focal adhesion kinase 1. This is another data set of the same source.
For assay [22], the target named is T1, Focal adhesion kinase 1. Nature of the assay: Inhibition of human GST-tagged phosphorylated full length FAK incubated for 60 mins prior to 1000 uM of ATP addition by HTRF analysis.
Assay [23] concerns the target T2, Protein-tyrosine kinase 2-beta. Nature of the assay: Inhibition of human GST-tagged phosphorylated full length PYK2 (1 to 967) using Poly-(GT)-biotin as substrate by HTRF analysis in presence of [gamma-33P]ATP.
Assay [24] has as its target T1, Focal adhesion kinase 1. Briefly: Inhibition of human FLAG-tagged unphosphorylated full length FAK expressed in baculovirus expression system incubated for 5 mins prior to 1000 uM of ATP addition by AlphaScreen assay.

The text below walks through data of ChEMBL document CHEMBL2346629, “Discovery and characterization of novel allosteric FAK inhibitors” (Eur J Med Chem, 2013).

One may read the IC50 as the concentration needed to halve the response being measured.

T1 sequence (Q05397 whole entry): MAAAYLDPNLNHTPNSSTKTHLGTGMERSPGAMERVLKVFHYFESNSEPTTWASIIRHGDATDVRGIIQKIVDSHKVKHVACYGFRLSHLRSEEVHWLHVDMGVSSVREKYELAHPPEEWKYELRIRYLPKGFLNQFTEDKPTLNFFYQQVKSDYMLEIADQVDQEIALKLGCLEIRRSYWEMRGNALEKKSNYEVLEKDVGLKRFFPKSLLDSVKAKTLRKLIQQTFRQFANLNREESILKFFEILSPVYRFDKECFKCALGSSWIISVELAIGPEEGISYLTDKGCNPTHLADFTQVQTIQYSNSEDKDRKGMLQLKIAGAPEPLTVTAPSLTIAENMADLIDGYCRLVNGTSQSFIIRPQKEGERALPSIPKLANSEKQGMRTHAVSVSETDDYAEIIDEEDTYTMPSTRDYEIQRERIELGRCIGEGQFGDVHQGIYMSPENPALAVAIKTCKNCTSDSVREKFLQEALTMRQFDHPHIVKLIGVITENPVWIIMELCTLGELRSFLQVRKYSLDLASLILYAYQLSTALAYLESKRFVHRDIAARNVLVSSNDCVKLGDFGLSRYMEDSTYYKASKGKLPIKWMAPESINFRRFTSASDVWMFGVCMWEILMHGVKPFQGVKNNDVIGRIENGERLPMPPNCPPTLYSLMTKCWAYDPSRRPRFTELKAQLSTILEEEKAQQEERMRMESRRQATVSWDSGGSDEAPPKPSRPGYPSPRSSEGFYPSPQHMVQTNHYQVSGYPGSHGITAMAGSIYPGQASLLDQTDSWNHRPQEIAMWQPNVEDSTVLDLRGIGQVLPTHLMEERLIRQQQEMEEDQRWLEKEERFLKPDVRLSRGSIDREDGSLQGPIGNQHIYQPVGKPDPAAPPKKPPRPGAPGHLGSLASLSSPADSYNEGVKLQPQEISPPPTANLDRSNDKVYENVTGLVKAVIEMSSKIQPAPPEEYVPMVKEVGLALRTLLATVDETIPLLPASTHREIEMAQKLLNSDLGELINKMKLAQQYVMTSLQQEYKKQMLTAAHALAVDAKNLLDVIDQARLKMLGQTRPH
Myosin light chain kinase, smooth muscle, sequence (Q15746 whole entry): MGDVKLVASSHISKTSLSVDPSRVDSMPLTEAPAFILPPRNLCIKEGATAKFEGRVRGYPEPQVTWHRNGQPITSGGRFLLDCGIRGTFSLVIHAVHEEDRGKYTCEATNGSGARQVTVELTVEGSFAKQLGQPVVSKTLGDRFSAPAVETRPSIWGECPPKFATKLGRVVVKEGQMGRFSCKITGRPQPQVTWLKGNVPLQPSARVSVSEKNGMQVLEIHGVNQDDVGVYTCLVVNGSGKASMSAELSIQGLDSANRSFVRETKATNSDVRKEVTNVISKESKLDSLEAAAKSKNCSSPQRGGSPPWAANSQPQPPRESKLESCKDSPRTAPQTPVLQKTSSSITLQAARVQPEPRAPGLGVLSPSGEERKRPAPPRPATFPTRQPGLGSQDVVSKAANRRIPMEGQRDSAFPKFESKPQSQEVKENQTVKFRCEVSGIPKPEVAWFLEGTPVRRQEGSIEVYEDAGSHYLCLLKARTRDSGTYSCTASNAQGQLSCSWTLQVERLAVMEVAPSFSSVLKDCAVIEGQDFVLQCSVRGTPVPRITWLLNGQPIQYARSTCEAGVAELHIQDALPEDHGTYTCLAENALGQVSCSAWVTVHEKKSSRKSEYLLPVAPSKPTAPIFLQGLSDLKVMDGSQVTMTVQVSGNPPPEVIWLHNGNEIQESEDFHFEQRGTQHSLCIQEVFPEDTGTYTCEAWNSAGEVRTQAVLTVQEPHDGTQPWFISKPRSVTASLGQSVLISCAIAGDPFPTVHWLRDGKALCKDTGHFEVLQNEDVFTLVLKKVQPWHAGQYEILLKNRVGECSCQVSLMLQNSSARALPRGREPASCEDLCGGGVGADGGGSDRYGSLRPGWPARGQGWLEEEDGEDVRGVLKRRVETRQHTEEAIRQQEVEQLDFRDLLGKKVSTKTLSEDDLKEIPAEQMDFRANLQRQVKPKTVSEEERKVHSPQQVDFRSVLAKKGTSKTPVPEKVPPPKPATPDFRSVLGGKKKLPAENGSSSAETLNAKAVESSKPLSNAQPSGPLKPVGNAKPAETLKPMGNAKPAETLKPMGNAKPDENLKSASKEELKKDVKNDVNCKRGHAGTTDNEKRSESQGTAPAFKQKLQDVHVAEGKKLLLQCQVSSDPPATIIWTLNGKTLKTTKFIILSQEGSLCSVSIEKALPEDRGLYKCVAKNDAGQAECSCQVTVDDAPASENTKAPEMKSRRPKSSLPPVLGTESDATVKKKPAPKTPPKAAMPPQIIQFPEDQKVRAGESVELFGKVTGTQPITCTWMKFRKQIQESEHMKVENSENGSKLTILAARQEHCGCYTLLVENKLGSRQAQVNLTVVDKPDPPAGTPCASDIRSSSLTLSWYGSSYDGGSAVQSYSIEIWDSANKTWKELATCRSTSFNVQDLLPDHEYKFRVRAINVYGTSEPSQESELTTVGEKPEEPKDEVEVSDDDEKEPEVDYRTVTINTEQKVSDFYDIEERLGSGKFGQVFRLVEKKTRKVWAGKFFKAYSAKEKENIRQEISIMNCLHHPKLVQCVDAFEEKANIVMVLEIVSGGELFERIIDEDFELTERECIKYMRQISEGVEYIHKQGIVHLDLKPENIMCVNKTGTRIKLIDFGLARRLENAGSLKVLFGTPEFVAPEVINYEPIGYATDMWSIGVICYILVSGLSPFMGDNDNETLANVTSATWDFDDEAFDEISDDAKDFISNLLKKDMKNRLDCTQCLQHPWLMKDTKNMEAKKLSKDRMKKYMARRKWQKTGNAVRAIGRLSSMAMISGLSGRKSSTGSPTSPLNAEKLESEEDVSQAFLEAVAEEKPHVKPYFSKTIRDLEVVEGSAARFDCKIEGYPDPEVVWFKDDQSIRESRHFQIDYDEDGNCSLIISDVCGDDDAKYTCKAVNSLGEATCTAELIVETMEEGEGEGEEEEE
Tyrosine-protein kinase Yes, sequence (P07947 whole entry): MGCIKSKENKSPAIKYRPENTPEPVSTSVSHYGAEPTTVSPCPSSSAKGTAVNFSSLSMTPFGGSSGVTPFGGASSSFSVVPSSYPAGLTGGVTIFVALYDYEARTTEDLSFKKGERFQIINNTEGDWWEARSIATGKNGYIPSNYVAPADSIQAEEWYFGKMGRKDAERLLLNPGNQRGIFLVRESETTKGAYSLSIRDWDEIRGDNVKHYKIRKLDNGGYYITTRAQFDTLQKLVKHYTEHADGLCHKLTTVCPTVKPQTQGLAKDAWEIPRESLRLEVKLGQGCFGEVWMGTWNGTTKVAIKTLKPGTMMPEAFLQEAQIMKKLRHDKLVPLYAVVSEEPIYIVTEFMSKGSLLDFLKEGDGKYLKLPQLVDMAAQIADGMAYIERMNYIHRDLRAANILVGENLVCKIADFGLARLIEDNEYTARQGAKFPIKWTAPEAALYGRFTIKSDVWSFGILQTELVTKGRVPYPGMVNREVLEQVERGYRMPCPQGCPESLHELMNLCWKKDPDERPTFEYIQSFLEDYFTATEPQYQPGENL
Tyrosine-protein kinase Fgr, sequence (P09769 whole entry): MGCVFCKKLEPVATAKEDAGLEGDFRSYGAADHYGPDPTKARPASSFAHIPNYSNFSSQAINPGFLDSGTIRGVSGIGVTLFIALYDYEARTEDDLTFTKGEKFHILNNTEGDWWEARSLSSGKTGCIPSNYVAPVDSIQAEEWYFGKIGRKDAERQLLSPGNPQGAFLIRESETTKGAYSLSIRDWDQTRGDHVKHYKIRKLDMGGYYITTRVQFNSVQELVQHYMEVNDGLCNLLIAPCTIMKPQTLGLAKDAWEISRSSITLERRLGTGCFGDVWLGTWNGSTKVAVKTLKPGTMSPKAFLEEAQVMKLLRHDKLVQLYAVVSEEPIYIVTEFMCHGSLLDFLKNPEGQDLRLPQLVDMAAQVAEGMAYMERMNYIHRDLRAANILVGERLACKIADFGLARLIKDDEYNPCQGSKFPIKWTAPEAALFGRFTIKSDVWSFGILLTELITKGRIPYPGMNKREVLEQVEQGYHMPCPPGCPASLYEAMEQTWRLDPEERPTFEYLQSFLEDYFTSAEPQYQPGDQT

Regarding `CCc1ccc(-c2ccc3c(c2)-c2n[nH]cc2S(=O)(=O)N3C)cc1`, the 50% inhibitory concentration (IC50) came out at 2.8 µM in assay [1]; 1.8 µM in assay [2]; 0.37 µM in [3]; 2.8 µM in assay [4]; 1.6 µM in assay [5]; 3.4 µM in assay [6]. Besides, the half-maximal inhibitory concentration (IC50) in assay [7] stood at 1.9 µM; in [8], 3 µM; in [9], 4 µM.
For the molecule `CCc1ccc(-c2ccc3c(c2)-c2c(cnn2CC)S(=O)(=O)N3C)cc1`, the IC50 was 3 µM on Focal adhesion kinase 1 [10]; greater than 30 µM at Focal adhesion kinase 1 [11]; greater than 30 µM in assay [12]; greater than 10 µM in [1]; greater than 10 µM in assay [2]; 1 µM at Focal adhesion kinase 1 [13]. Further, the IC50 at Focal adhesion kinase 1 [14] is greater than 10 µM; against Focal adhesion kinase 1 [15], 1.3 µM; against Focal adhesion kinase 1 [16], 3.2 µM; in assay [17], greater than 10 µM; in assay [3], greater than 10 µM; against Focal adhesion kinase 1 [18], 3.2 µM. The IC50 in [4] was greater than 10 µM; against Focal adhesion kinase 1 [19], greater than 30 µM; at Focal adhesion kinase 1 [20] it was greater than 30 µM; against Focal adhesion kinase 1 [21], 1.6 µM; against Focal adhesion kinase 1 [22] it was greater than 30 µM; in [23], greater than 30 µM. The concentration for half-maximal inhibition (IC50) (in [5]; at Focal adhesion kinase 1 [24]; in assay [6]; in [7]; in [8]; in [9]) was greater than 10 µM each time.
